Published values pooled from the literature.
Each line is one published result; the experiments were not run side by side.
Target: Serine/threonine-protein kinase BRSK2 (BRSK2, Homo sapiens, UniProt Q8IWQ3)
Sequence (Q8IWQ3 1-736, as in one of the studies): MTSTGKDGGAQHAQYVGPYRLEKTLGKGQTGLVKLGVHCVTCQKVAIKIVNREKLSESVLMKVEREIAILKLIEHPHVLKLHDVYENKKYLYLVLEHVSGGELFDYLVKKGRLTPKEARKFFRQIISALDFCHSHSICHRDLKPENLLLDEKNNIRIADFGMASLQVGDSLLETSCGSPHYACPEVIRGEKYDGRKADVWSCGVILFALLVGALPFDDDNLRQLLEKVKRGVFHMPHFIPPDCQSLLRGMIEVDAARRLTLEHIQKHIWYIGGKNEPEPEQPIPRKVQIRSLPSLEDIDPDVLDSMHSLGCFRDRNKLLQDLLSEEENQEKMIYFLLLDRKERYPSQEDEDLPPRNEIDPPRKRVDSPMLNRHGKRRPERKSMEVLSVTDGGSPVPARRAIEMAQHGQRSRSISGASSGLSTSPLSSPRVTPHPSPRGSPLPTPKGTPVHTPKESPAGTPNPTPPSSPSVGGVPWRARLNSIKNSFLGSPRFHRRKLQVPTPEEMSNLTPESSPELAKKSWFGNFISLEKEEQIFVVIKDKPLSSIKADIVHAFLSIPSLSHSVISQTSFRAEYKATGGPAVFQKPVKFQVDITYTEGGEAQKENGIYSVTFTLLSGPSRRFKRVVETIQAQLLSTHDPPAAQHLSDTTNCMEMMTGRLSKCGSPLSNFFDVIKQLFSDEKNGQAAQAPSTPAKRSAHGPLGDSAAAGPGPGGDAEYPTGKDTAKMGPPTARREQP

Cn1cncc1[C@@](O)(COc1ccc(C#N)cc1-c1ccc(OC(F)(F)F)cc1)c1ccc(C#N)cc1 — remaining binding (cell-free assay; competition with immobilised ligand; 1 µM): 100%
CC(C)(C)c1cc(C=C(C#N)C#N)cc(Br)c1O — remaining activity (enzyme activity; inhibitor; 0.5 µM): 94.5%
Nc1ncc(-c2nc(N3CCOCC3)nc(N3CCOCC3)n2)c(C(F)F)n1 — remaining binding (binding; competition with immobilised ligand; 10 µM): 92%
COc1cc(Nc2ncc(F)c(Nc3ccc4c(n3)NC(=O)C(C)(C)O4)n2)cc(OC)c1OC — inhibition (binding; competition with immobilised ligand; 10 µM): 0%
Cc1nn(C)cc1-c1nc2c(N3CCN(Cc4ccc(Cl)cc4)CC3)c(Cl)cnc2[nH]1 — remaining binding (binding; competition with immobilised ligand; 1 µM): 100%
N#CC1(c2ccccn2)CCN(Cc2cc(C(=O)O)c(=O)n3ccccc23)CC1 — remaining binding (cell-free assay; competition with immobilised ligand; 1 µM): 100%
O=c1[nH]c2ccccc2n1C1CCN(Cc2ccc(-c3[nH]c4cc5ncnc5cc4nc3-c3ccccc3)cc2)CC1 — remaining signal (cell-free assay; 0.5 µM): 106%
COc1ncccc1-c1cnn2ccc(N3CCN(C(=O)OC(C)C)CC3)nc12 — remaining binding (binding; competition with immobilised ligand; 1 µM): 82%
